Results collected from several papers.
Protocols differ between the studies behind these lines.
Target: Aurora kinase A (AURKA, Homo sapiens, UniProt O14965)
One construct used (O14965 1-403): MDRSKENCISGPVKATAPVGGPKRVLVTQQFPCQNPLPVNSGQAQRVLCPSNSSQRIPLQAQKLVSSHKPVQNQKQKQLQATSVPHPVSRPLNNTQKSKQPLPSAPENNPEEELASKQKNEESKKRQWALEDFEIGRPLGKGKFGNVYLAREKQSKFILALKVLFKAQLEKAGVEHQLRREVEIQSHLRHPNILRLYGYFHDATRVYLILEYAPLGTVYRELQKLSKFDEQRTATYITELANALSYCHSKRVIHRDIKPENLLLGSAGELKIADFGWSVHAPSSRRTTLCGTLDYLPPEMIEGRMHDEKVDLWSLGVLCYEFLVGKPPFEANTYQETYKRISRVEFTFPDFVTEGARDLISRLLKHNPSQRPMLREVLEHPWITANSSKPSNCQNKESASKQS

Cc1c[nH]c2nccc(Oc3c(F)cc(Nc4cc(Cl)nc(N)n4)cc3F)c12
remaining binding (cell-free assay; competition with immobilised ligand; 0.1 µM): 94%

CNc1cccc2cc(C(=O)Nc3ccc(C(=O)O)cc3)c(=O)[nH]c12
inhibition (enzyme activity; inhibitor; 10 µM): 16%

CC(C)c1ccc(NC(=O)c2cccs2)c(-c2nc3ccccc3[nH]c2=O)c1
activity vs control (enzyme activity; inhibitor; 1 µM): 83%

CCN(CC)CCNC(=O)c1c(C)[nH]c(/C=C2\C(=O)Nc3ccc(F)cc32)c1C
remaining activity (enzyme activity; inhibitor; 0.1 µM): 83%

Cc1nc(Cc2cccc(C(F)(F)F)c2)sc1-c1ccc(C(N)=O)nc1
remaining binding (cell-free assay; competition with immobilised ligand; 1 µM): 100%

CC(C)(C)c1nc2c(s1)c1nc(N)ncc1c1ccc(NS(=O)(=O)c3c(F)cccc3F)c(F)c12
remaining activity (enzyme activity; inhibitor; radiometric; 1 µM): 103%

Cc1ccc(Nc2nccc(N(C)c3ccc4c(C)n(C)nc4c3)n2)cc1S(N)(=O)=O
inhibition (enzyme activity; inhibitor; 10 µM): 99%

Cc1cc(NC(=O)c2cccc3cc(-c4cccc5[nH]nc(N)c45)ccc23)ccc1F
activity vs control (enzyme activity; inhibitor; 0.1 µM): 95%

N#CC1(c2ccccn2)CCN(Cc2cc(C(=O)N3CCCC3)c(=O)n3ccccc23)CC1
remaining binding (cell-free assay; competition with immobilised ligand; 1 µM): 90%

COc1cc2ncnc(Nc3ccc(Oc4ccccc4)c(C)c3C)c2cc1OC
inhibition (enzyme activity; inhibitor; 1 µM): 13%

CCN(CC)c1ccc(C2=NNC(=O)CC2C)cc1[N+](=O)[O-] (centres unmarked)
remaining activity (enzyme activity; inhibitor; 10 µM): 93%

CN1CC(Oc2cnc(C#N)cc2-c2ccn3nc(NC(=O)C4CC4)cc3c2)C1
inhibition (enzyme activity; inhibitor; 1 µM): 6%

CCC(=N\O)/C(C)=C/c1ccc(F)cc1
remaining binding (cell-free assay; competition with immobilised ligand; 1 µM): 100%

CS(=O)(=O)Nc1cccc(-c2csc(NC(=O)CSc3nc4nccnc4c(=O)n3CCc3ccccc3)n2)c1
inhibition (enzyme activity; inhibitor; 10 µM): 0%

CNC(=O)c1cc(Oc2ccc(NC(=O)Nc3ccc(Cl)c(C(F)(F)F)c3)cc2)ccn1
inhibition (enzyme activity; inhibitor; 10 µM): 86%

COc1cc2nccc(Oc3ccc(NC(=O)c4c5n(n(-c6ccc(F)cc6)c4=O)CCCC5)cc3)c2cc1OC
inhibition (enzyme activity; inhibitor; 0.1 µM): -3%

COc1cc(Nc2cnc(C#N)c(O[C@H](C)CN(C)C)n2)ncc1-c1cnn(C)c1
remaining activity (enzyme activity; inhibitor; radiometric; 10 µM): 48%

FC(F)c1nc2ccccc2n1-c1nc(N2CCOCC2)nc(N2CCOCC2)n1
remaining activity (enzyme activity; inhibitor; 10 µM): 99%

CCN(CC)CCNC(=O)c1c(C)[nH]c(/C=C2\C(=O)Nc3ccc(F)cc32)c1C
inhibition (enzyme activity; inhibitor; 10 µM): 84%

Oc1cccc(-c2nc(N3CCOCC3)c3oc4ncccc4c3n2)c1
remaining activity (enzyme activity; inhibitor; 10 µM): 92%

Cc1cc(NC(=O)c2cccc(S(F)(F)(F)(F)F)c2)cc(-n2ccn3nc(-c4cccnc4)cc23)c1
remaining binding (cell-free assay; competition with immobilised ligand; 1 µM): 84.9%

Cc1sc(C(=O)NC2COC2)cc1-n1cc(NC(=O)Nc2c(F)cccc2Cl)cn1
remaining activity (enzyme activity; inhibitor; 10 µM): 88.4%

C[C@@H]1CCN(C(=O)CC#N)C[C@@H]1N(C)c1ncnc2[nH]ccc12
remaining signal (cell-free assay; inhibitor; 0.5 µM): 84.1%

Nc1ncnc2occ(-c3ccc(NC(=O)Nc4cc(C(F)(F)F)ccc4F)cc3)c12
remaining activity (enzyme activity; inhibitor; 20 µM): 0.1%

O=Nc1c(-c2c(O)[nH]c3ccccc23)[nH]c2ccccc12
remaining signal (cell-free assay; 0.5 µM): 21.3%

Cc1ccc(C(=O)Nc2ccc(CN3CCN(C)CC3)c(C(F)(F)F)c2)cc1C#Cc1cnc2cccnn12
remaining activity (enzyme activity; inhibitor; 23.5 nM): 97%

O=C(N1CCS(=O)(=O)CC1)N1C[C@H](c2ccc(OC(F)(F)F)cc2)C[C@H](c2nc(C3CC3)no2)C1
remaining binding (cell-free assay; competition with immobilised ligand; 1 µM): 100%

Cc1[nH]c(/C=C2\C(=O)Nc3ccc(F)cc32)c(C)c1C(=O)N[C@H]1CCN(C(=O)N(C)C)C1
remaining activity (enzyme activity; inhibitor; 1 µM): 35%

CC1=C(C#N)C(c2ccc3c(c2)c(NC(=O)c2ccccc2C)nn3C)C(C#N)=C(C)N1
remaining binding (cell-free assay; competition with immobilised ligand; 1 µM): 61%

Cc1ccc(NC(=O)c2ccc(C)c(C(F)(F)F)c2)cc1C#Cc1nn(C2CCC(O)CC2)c2ncnc(N)c12 (centres unmarked)
remaining signal (cell-free assay; 10 µM): 64%

CN(c1ccnc(CNc2nc(Nc3ccc4c(c3)CC(=O)N4)ncc2C(F)(F)F)n1)S(C)(=O)=O
remaining binding (cell-free assay; competition with immobilised ligand; 1 µM): 14%

CNC(=O)c1ccccc1Nc1cc(Nc2ccc(N3CCOCC3)cc2OC)ncc1C(F)(F)F
inhibition (enzyme activity; inhibitor; 1 µM): > 50%
